Test results from ChEMBL document CHEMBL3091462 (J Nat Prod, 2013).
Active and inactive are the calls of the source. No cut-off for these calls is given here.

How the values were obtained:
SW-620 [1] = assay: Cell cycle arrest in human SW620 cells assessed as accumulation at S phase after 48 hrs using propidium iodide staining by flow cytometry; assay type: functional, cell-based
HCT-116 [2] = assay: Cytotoxicity against human HCT116 cells assessed as cell viability at 0.1 to 2 uM after 24 to 72 hrs; assay type: functional, cell-based
Outline: (§1)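 Cells seeded at 10^5 per well in RPMI 1640/10% FBS at 37 °C. Subconfluent cells exposed to 0, 0.1, 0.5, 1, 2, 5 or 10 μM for 48 h, or to 10 μM for 24, 48 and 72 h; ethanol vehicle, at most 0.01% v/v final. Cells trypsinized and counted by hemocytometer. Viability as % of control, means ± SD, three experiments in triplicate.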

HCT-116 [3] = assay: Induction of apoptosis in human HCT116 cells assessed as increase of expression of cleaved caspase-9 and caspase-3 after 24 hrs by immunoblotting; assay type: functional, cell-based
Outline: (§2)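 HCT-116 or SW-620 cells treated with 0–10 μM for 24 h, lysed, and run on 15% SDS-PAGE immunoblots. Probed for Bcl-2 (1:1000), Bax (1:500), caspase-9/-3 and their cleaved forms (1:1000), and β-actin (1:1000). Bands quantified by densitometry; means ± SD of three experiments in duplicate.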

SW-620 [4] = assay: Cell cycle arrest in human SW620 cells assessed as accumulation at S phase at 5 uM after 48 hrs using propidium iodide staining by flow cytometry (reference value: 43.1 +/- 1%); assay type: functional
HCT-116 [5] = assay: Cell cycle arrest in human HCT116 cells assessed as accumulation at G0/G1 phase at 5 uM after 48 hrs using propidium iodide staining by flow cytometry (reference value: 56.7 +/- 1.9%); assay type: functional
SW-620 [6] = assay: Cell cycle arrest in human SW620 cells assessed as accumulation at G0/G1 phase at 1 uM after 48 hrs using propidium iodide staining by flow cytometry (reference value: 47.8 +/- 1.2%); assay type: functional
SW-620 [7] = assay: Antitumor activity against human SW620 cells xenografted in BALB/c-nude mouse assessed as reduction of tumor weight at 100 mg/kg, po administered every other day from day 2 to 21 (reference value: 417 mg); assay type: functional
Outline: (§3)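 Male BALB/c-nude mice; 2 × 10^6 tumour cells in 0.2 mL PBS injected intradermally into the flank on day 0, n = 10 per group. Oral dosing every other day for 3 weeks, starting 2 days after inoculation. Caliper tumour volume = (width)2 × length/2, measured periodically. Tumours excised and weighed at day 21. Means ± SE.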

SW-620 [8] = assay: Cell cycle arrest in human SW620 cells assessed as accumulation at G2/M phase at 5 uM after 48 hrs using propidium iodide staining by flow cytometry (reference value: 9.1 +/- 0.3%); assay type: functional
SW-620 [9] = assay: Induction of apoptosis in human SW620 cells assessed as reduction of Bcl-2 protein expression at 0.5 to 10 uM after 24 hrs by immunoblotting; assay type: functional, cell-based; outline: as §2
SW-620 [10] = assay: Cell cycle arrest in human SW620 cells assessed as accumulation at G2/M phase at 10 uM after 48 hrs using propidium iodide staining by flow cytometry (reference value: 9.1 +/- 0.3%); assay type: functional
SW-620 [11] = assay: Cytotoxicity against human SW620 cells expressing p21 siRNA at 10 uM after 24 hrs by trypan blue staining; assay type: functional, cell-based
Outline: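 Cells plated at 5 × 10^4 per well and transfected with 100 nM scrambled or p21 siRNA in OPTI-MEM for 4 h. Complete RPMI medium was added and cells grown a further 24 h, then exposed to 10 μM for 24 h. Viability measured by direct count after trypan blue staining. Morphology viewed by phase-contrast at 200×. Means ± SD, three experiments in triplicate.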

HCT-116 [12] = assay: Cytotoxicity against human HCT116 cells at 0.1 to 10 uM; assay type: functional, cell-based; details: TDE = time-dependent effect; outline: as §1
SW-620 [13] = assay: Induction of apoptosis in human SW620 cells assessed as increase of expression of cleaved caspase-9 and caspase-3 after 24 hrs by immunoblotting; assay type: functional, cell-based; outline: as §2
HCT-116 [14] = assay: Cell cycle arrest in human HCT116 cells assessed as accumulation at G0/G1 phase at 10 uM after 48 hrs using propidium iodide staining by flow cytometry (reference value: 56.7 +/- 1.9%); assay type: functional
SW-620 [15] = assay: Cell cycle arrest in human SW620 cells assessed as accumulation at G0/G1 phase at 0.5 uM after 48 hrs using propidium iodide staining by flow cytometry (reference value: 47.8 +/- 1.2%); assay type: functional
HCT-116 [16] = assay: Cell cycle arrest in human HCT116 cells assessed as accumulation at G2/M phase at 10 uM after 48 hrs using propidium iodide staining by flow cytometry (reference value: 7.1 +/- 0.3%); assay type: functional
HCT-116 [17] = assay: Cell cycle arrest in human HCT116 cells assessed as accumulation at G0/G1 phase at 1 uM after 48 hrs using propidium iodide staining by flow cytometry (reference value: 56.7 +/- 1.9%); assay type: functional
HCT-116 [18] = assay: Cell cycle arrest in human HCT116 cells assessed as accumulation at G2/M phase at 5 uM after 48 hrs using propidium iodide staining by flow cytometry (reference value: 7.1 +/- 0.3%); assay type: functional
SW-620 [19] = assay: Induction of apoptosis in human SW620 cells assessed as increase of Bax protein expression after 24 hrs by immunoblotting; assay type: functional, cell-based; outline: as §2
SW-620 [20] = assay: Cell cycle arrest in human SW620 cells assessed as accumulation at G2/M phase at 1 uM after 48 hrs using propidium iodide staining by flow cytometry (reference value: 9.1 +/- 0.3%); assay type: functional
SW-620 [21] = assay: Cell cycle arrest in human SW620 cells assessed as accumulation at S phase at 1 uM after 48 hrs using propidium iodide staining by flow cytometry (reference value: 43.1 +/- 1%); assay type: functional
SW-620 [22] = assay: Cell cycle arrest in human SW620 cells assessed as accumulation at G0/G1 phase at 5 uM after 48 hrs using propidium iodide staining by flow cytometry (reference value: 47.8 +/- 1.2%); assay type: functional
SW-620 [23] = assay: Cytotoxicity against human SW620 cells assessed as cell growth inhibition at 10 uM after 48 hrs; assay type: functional; details: SW-620, 48 h, read-out: GI; outline: as §1
SW-620 [24] = assay: Cell cycle arrest in human SW620 cells assessed as accumulation at G0/G1 phase at 10 uM after 48 hrs using propidium iodide staining by flow cytometry (reference value: 47.8 +/- 1.2%); assay type: functional
SW-620 [25] = assay: Antitumor activity against human SW620 cells xenografted in BALB/c-nude mouse assessed as reduction of tumor volume at 100 mg/kg, po administered every other day from day 2 to 21; assay type: functional, organism-based; set-up: dose 100 mg/kg; outline: as §3
HCT-116 [26] = assay: Cell cycle arrest in human HCT116 cells assessed as accumulation at S phase at 0.5 uM after 48 hrs using propidium iodide staining by flow cytometry (reference value: 36.3 +/- 1.7%); assay type: functional
SW-620 [27] = assay: Cell cycle arrest in human SW620 cells assessed as accumulation at S phase at 10 uM after 48 hrs using propidium iodide staining by flow cytometry (reference value: 43.1 +/- 1%); assay type: functional
HCT-116 [28] = assay: Decrease of Cdk2 expression in human HCT116 cells after 24 hrs by immunoblotting; assay type: functional, cell-based
Outline: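 HCT-116 or SW-620 cells exposed to 0–10 μM for 24 h. Cells lysed in Tris/NaCl/EDTA/1% Triton X-100 buffer with protease and phosphatase inhibitors at 4 °C, protein measured by BCA. Lysates run on 10–12.5% SDS-PAGE and immunoblotted, ECL detection. Cdk2, cyclin A and cyclin E antibodies used at 1:500; β-actin as loading control.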

SMILES: CC(C)c1cccc(=O)c(O)c1 [HINOKITIOL]
- Activity (SW-620 [1]): Dose-dependent effect
- Activity (HCT-116 [2]): Active
- Activity (HCT-116 [3]): Dose-dependent effect
- Activity (SW-620 [4]): 51.9%
- Activity (HCT-116 [5]): 44.6%
- Activity (SW-620 [6]): 45.6%
- Activity (SW-620 [7]): 252 mg
- Activity (SW-620 [8]): 7.2%
- Activity (SW-620 [9]): Active
- Activity (SW-620 [10]): 1.5%
- Activity (SW-620 [11]): inactive
- Activity (HCT-116 [12]): tde
- Activity (SW-620 [13]): Dose-dependent effect
- Activity (HCT-116 [14]): 38.8%
- Activity (SW-620 [15]): 48.3%
- Activity (HCT-116 [16]): 7.4%
- Activity (HCT-116 [17]): 55.1%
- Activity (HCT-116 [18]): 11.9%
- Activity (SW-620 [19]): Dose-dependent effect
- Activity (SW-620 [20]): 6.8%
- Activity (SW-620 [21]): 47.7%
- Activity (SW-620 [22]): 40.8%
- inhibition of growth at 10 µM (SW-620 [23]): 63%
- Activity (SW-620 [24]): 11.5%
- Activity (SW-620 [25]): Active
- Activity (HCT-116 [26]): 35.4%
- Activity (SW-620 [27]): 87%
- Activity (HCT-116 [28]): Dose-dependent effect
